Measurements reported in ChEMBL document CHEMBL1123300 (J Med Chem, 1986).
Non-standard residues stand in square brackets, D forms with d. Residues, ends and D or L forms follow the SMILES beside them. *: point of attachment. Ala(1-Adamantyl) = N[C@@H](CC12CC3CC(CC(C3)C1)C2)C(=O)O; Sta = CC(C)C[C@H](N)[C@@H](O)CC(=O)O; Adoc = O=C(OC12CC3CC(CC(C3)C1)C2)*; NMeF = CN[C@@H](Cc1ccccc1)C(=O)O; X1 = CC(C)(C)OC(=O)NCCS(=O)(=O)*; αMeF = C[C@](N)(Cc1ccccc1)C(=O)O; Phg = N[C@H](C(=O)O)c1ccccc1; Isovaleryl = CC(C)CC(=O)*; Nle = CCCC[C@H](N)C(=O)O; Nva = CCC[C@H](N)C(=O)O; Cbz = O=C(OCc1ccccc1)*; Boc = CC(C)(C)OC(=O)*; Moc = COC(=O)*

What was measured:
Renin [1] = target: T1, Renin (Homo sapiens, UniProt P00797); experiment: In vitro inhibitory activity against human plasma renin; format: cell-free
T1 sequence (P00797 whole entry): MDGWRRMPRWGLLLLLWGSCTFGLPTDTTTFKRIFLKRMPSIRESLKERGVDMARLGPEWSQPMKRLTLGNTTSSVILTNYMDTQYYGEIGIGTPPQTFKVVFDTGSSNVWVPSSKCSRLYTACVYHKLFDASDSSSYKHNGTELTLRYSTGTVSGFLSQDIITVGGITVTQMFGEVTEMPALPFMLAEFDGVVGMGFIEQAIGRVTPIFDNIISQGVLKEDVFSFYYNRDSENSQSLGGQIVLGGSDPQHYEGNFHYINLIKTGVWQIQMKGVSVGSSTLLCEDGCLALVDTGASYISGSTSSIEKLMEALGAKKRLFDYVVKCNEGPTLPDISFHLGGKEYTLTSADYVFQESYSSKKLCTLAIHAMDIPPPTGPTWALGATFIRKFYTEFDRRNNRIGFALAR

Renin [2] = target: T1, Renin; experiment: In vitro inhibitory activity against man (human) plasma renin; format: cell-free
Renin [3] = target: T1, Renin; experiment: In vitro inhibitory activity against monkey (Callithrix jacchus) plasma renin; format: cell-free; conditions: target entry is the homologue from another species
In short: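 Pooled plasma from animals whose plasma renin activity was stimulated with furosemide, incubated at 37 °C in pH 7.4 phosphate buffer with phenylmethanesulfonyl fluoride as angiotensinase inhibitor and increasing inhibitor concentrations. Angiotensin I generated was measured by RIA (Haber method). IC50 came from nonlinear logit vs log-concentration regression over five to seven concentrations.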

Renin [4] = target: T1, Renin; experiment: In vitro inhibitory activity against dog plasma renin; format: cell-free, Canis lupus familiaris; conditions: target entry is the homologue from another species
Renin [5] = target: T2, Renin (Rattus norvegicus, UniProt P08424); experiment: In vitro inhibitory activity against rat plasma renin; format: cell-free
T2 sequence (P08424 whole entry): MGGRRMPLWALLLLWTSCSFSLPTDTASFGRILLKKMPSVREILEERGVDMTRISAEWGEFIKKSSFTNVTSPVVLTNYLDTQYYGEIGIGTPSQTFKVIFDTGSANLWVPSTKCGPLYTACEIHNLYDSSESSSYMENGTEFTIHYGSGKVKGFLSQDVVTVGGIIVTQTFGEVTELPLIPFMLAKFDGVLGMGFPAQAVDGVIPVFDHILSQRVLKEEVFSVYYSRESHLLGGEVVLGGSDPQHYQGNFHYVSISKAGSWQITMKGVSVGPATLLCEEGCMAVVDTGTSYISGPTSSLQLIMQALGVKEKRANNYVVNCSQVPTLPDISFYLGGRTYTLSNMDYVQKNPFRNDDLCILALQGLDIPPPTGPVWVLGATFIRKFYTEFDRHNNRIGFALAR

Renin [6] = target: T1, Renin; experiment: Inhibition of dog plasma renin activity; format: cell-free, Canis lupus familiaris; conditions: target entry is the homologue from another species
Renin [7] = target: T2, Renin; experiment: Inhibition of rat plasma renin activity
Renin [8] = target: T1, Renin; experiment: Inhibition of man plasma renin activity; format: cell-free
Renin [9] = target: T1, Renin; experiment: Inhibition of monkey plasma renin activity; format: cell-free, Cercopithecidae; conditions: target entry is the homologue from another species
Renin [10] = target: T1, Renin; experiment: In vitro inhibitory activity against monkey plasma renin; format: cell-free, Cercopithecidae; conditions: target entry is the homologue from another species

| Compound | IC50 (Renin [1]) [nM] | other results |
| --- | --- | --- |
| COC(=O)C[C@H](O)[C@H](CC(C)C)NC(=O)[C@H](C)NC(=O)C[C@H](O)[C@H](CC(C)C)NC(=O)[C@H](Cc1ccccc1)NC(=O)[C@@H](NC(=O)OC(C)(C)C)c1ccccc1 (Boc-[Phg]F[Sta]A[Sta]-OMe) | > 10000 |  |
| COC(=O)C[C@H](O)[C@H](CC(C)C)NC(=O)[C@H](C)NC(=O)C[C@H](O)[C@H](CC(C)C)NC(=O)[C@H](Cc1ccccc1)NC(=O)[C@](C)(Cc1ccccc1)NC(=O)OC(C)(C)C (Boc-[αMeF]F[Sta]A[Sta]-OMe) | > 10000 |  |
| CCCC[C@H](NC(=O)[C@@H](N)Cc1ccccc1)C(=O)N[C@@H](CC(C)C)[C@@H](O)CC(=O)N[C@@H](C)C(=O)N[C@@H](CC(C)C)[C@@H](O)CC(=O)OC (H-F[Nle][Sta]A[Sta]-OMe) | 7700 |  |
| COC(=O)C[C@H](O)[C@H](CC(C)C)NC(=O)[C@H](C)NC(=O)C[C@H](O)[C@H](CC(C)C)NC(=O)[C@@H](NC(=O)[C@H](Cc1c[nH]c2ccccc12)NC(=O)OCc1ccccc1)C(C)C (Cbz-WV[Sta]A[Sta]-OMe) |  | IC50 (Renin [6]): 42 nM; IC50 (Renin [7]): 22 nM; IC50 (Renin [8]): 150 nM; IC50 (Renin [9]): 25 nM |
| COC(=O)C[C@H](O)[C@H](CC(C)C)NC(=O)[C@H](C)NC(=O)C[C@H](O)[C@H](CC(C)C)NC(=O)[C@@H]1CCCN1C(=O)[C@H](Cc1ccccc1)NC(=O)OCc1ccccc1 (Cbz-FP[Sta]A[Sta]-OMe) | 10000 |  |
| COC(=O)CC(O)[C@H](CC(C)C)NC(=O)[C@H](C)NC(=O)CC(O)[C@H](CC(C)C)NC(=O)CNC(=O)[C@H](Cc1ccccc1)NC(=O)CC(C)C (stereo not given in full) | 4700 |  |
| COC(=O)C[C@H](O)[C@H](CC(C)C)NC(=O)[C@H](C)NC(=O)C[C@H](O)[C@H](CC(C)C)NC(=O)[C@H](Cc1c[nH]c2ccccc12)NC(=O)[C@H](Cc1c[nH]c2ccccc12)NC(=O)OC(C)(C)C (Boc-WW[Sta]A[Sta]-OMe) |  | IC50 (Renin [7]): 1000 nM |
| COC(=O)CC(O)[C@H](CC(C)C)NC(=O)[C@H](C)NC(=O)CC(O)[C@H](CC(C)C)NC(=O)[C@@H](Cc1ccccc1)NC(=O)[C@H](Cc1ccccc1)NC(=O)OCc1ccccc1 (stereo not given in full) | > 10000 |  |
| COC(=O)C[C@H](O)[C@H](CC(C)C)NC(=O)[C@H](C)NC(=O)C[C@H](O)[C@H](CC(C)C)NC(=O)[C@H](CCCCN)NC(=O)[C@H](Cc1ccccc1)NC(=O)CC(C)C (Isovaleryl-FK[Sta]A[Sta]-OMe) | > 10000 |  |
| COC(=O)C[C@H](O)[C@H](CC(C)C)NC(=O)[C@H](C)NC(=O)C[C@H](O)[C@H](CC(C)C)NC(=O)[C@H](Cc1ccccc1)NC(=O)[C@H](Cc1ccccc1)NC(C)=O (Ac-FF[Sta]A[Sta]-OMe) | 1400 |  |
| COC(=O)CC(O)[C@H](CC(C)C)NC(=O)[C@H](C)NC(=O)CC(O)[C@H](CC(C)C)NC(=O)[C@@H](NS(=O)(=O)CCNC(=O)OCc1ccccc1)C(C)C (stereo not given in full) | > 10000 |  |
| COC(=O)C[C@H](O)[C@H](CC(C)C)NC(=O)[C@H](C)NC(=O)C[C@H](O)[C@H](CC(C)C)NC(=O)[C@H](Cc1ccccc1)NC(=O)[C@H](Cc1ccccc1)N(C)C(=O)OC(C)(C)C (Boc-[NMeF]F[Sta]A[Sta]-OMe) | > 10000 | IC50 (Renin [2]): 15000 nM; IC50 (Renin [10]): 15000 nM; IC50 (Renin [5]): 17000 nM |
| COC(=O)CC(O)[C@H](CC(C)C)NC(=O)[C@H](C)NC(=O)CC(O)[C@H](CC(C)C)NC(=O)[C@H](Cc1ccccc1)NC(=O)[C@@H](Cc1ccccc1)NC(=O)OC(C)(C)C (stereo not given in full) | > 10000 |  |
| COC(=O)C[C@H](O)[C@H](CC(C)C)NC(=O)[C@H](C)NC(=O)C[C@H](O)[C@H](CC(C)C)NC(=O)[C@H](Cc1ccccc1)NC(=O)[C@H](Cc1ccccc1)NC(=O)OC12CC3CC(CC(C3)C1)C2 (Adoc-FF[Sta]A[Sta]-OMe) | 3000 |  |

Second part, led by results:

| IC50 (Renin [1]) [nM] | Compound | other results |
| --- | --- | --- |
| 42 | CCC[C@H](N[C@@H](CC(C)C)[C@@H](O)CC(=O)N[C@@H](C)C(=O)N[C@@H](CC(C)C)[C@@H](O)CC(=O)OC)C(=O)N[C@@H](Cc1ccccc1)C(=O)NC(=O)CC(C)C | IC50 (Renin [2]): 42 nM; IC50 (Renin [3]): 30 nM; IC50 (Renin [4]): 58 nM; IC50 (Renin [5]): 880 nM |
| 30 | CCCC[C@H](NC(=O)[C@H](Cc1ccccc1)NC(=O)OC(C)(C)C)C(=O)N[C@@H](CC(C)C)[C@@H](O)CC(=O)N[C@@H](C)C(=O)N[C@@H](CC(C)C)[C@@H](O)CC(=O)O (Boc-F[Nle][Sta]A[Sta]-OH) |  |
| 260 | CCC[C@H](NC(=O)[C@H](Cc1ccccc1)NC(=O)OC)C(=O)N[C@@H](CC(C)C)[C@@H](O)CC(=O)N[C@@H](C)C(=O)N[C@@H](CC(C)C)[C@@H](O)CC(=O)OC (Moc-F[Nva][Sta]A[Sta]-OMe) |  |
| 1400 | COC(=O)C[C@H](O)[C@H](CC(C)C)NC(=O)[C@H](C)NC(=O)C[C@H](O)[C@H](CC(C)C)NC(=O)[C@H](Cc1c[nH]c2ccccc12)NC(=O)[C@H](Cc1ccccc1)NC(=O)OCc1ccccc1 (Cbz-FW[Sta]A[Sta]-OMe) |  |
| 51 | CCC[C@H](NC(=O)[C@H](Cc1ccccc1)NC(=O)OC(C)(C)C)C(=O)N[C@@H](CC(C)C)[C@@H](O)CC(=O)N[C@@H](C)C(=O)N[C@@H](CC(C)C)[C@@H](O)CC(=O)OC (Boc-F[Nva][Sta]A[Sta]-OMe) |  |
| 320 | COC(=O)C[C@H](O)[C@H](CC(C)C)NC(=O)[C@H](C)NC(=O)C[C@H](O)[C@H](CC(C)C)NC(=O)[C@H](Cc1ccccc1)NC(=O)[C@H](Cc1ccccc1)NC(=O)CC(C)C (Isovaleryl-FF[Sta]A[Sta]-OMe) |  |
| 200 | COC(=O)CC(O)[C@H](CC(C)C)NC(=O)[C@H](C)NC(=O)CC(O)[C@H](CC(C)C)NC(=O)CCCNC(=O)[C@H](Cc1ccccc1)NC(=O)CC(C)C (stereo not given in full) |  |
| 140 | COC(=O)C[C@H](O)[C@H](CC(C)C)NC(=O)[C@H](C)NC(=O)C[C@H](O)[C@H](CC(C)C)NC(=O)[C@H](Cc1c[nH]cn1)NC(=O)[C@H](Cc1c[nH]c2ccccc12)NC(=O)OC(C)(C)C (Boc-WH[Sta]A[Sta]-OMe) | IC50 (Renin [7]): 1300 nM; IC50 (Renin [8]): 140 nM; IC50 (Renin [9]): 110 nM |
| 250 | COC(=O)C[C@H](O)[C@H](CC(C)C)NC(=O)[C@H](C)NC(=O)C[C@H](O)[C@H](CC(C)C)NC(=O)[C@H](Cc1c[nH]cn1)NC(=O)[C@H](CC12CC3CC(CC(C3)C1)C2)NC(=O)OC(C)(C)C (Boc-[Ala(1-Adamantyl)]H[Sta]A[Sta]-OMe) | IC50 (Renin [2]): 250 nM; IC50 (Renin [4]): 650 nM; IC50 (Renin [5]): 2200 nM |
| 75 | COC(=O)C[C@H](O)[C@H](CC(C)C)NC(=O)[C@H](C)NC(=O)C[C@H](O)[C@H](CC(C)C)NC(=O)[C@H](CC(C)C)NC(=O)[C@H](Cc1ccccc1)NC(=O)CC(C)C (Isovaleryl-FL[Sta]A[Sta]-OMe) |  |
| 180 | COC(=O)C[C@H](O)[C@H](CC(C)C)NC(=O)[C@H](C)NC(=O)C[C@H](O)[C@H](CC(C)C)NC(=O)[C@H](Cc1ccccc1)NC(=O)[C@H](Cc1ccccc1)NS(=O)(=O)CCNC(=O)OC(C)(C)C (X1-FF[Sta]A[Sta]-OMe) |  |
| 190 | COC(=O)C[C@H](O)[C@H](CC(C)C)NC(=O)[C@H](C)NC(=O)C[C@H](O)[C@H](CC(C)C)NC(=O)[C@H](Cc1ccccc1)NC(=O)[C@H](Cc1ccccc1)NC(=O)OC(C)(C)C | IC50 (Renin [10]): 130 nM; IC50 (Renin [4]): 76 nM; IC50 (Renin [5]): 190 nM |
